Drawing on ChEMBL document CHEMBL3817796, “Discovery of Novel 15-Lipoxygenase Activators To Shift the Human Arachidonic Acid Metabolic Network toward Inflammation Resolution” (J Med Chem, 2016), this text covers inhibition, Activity and IC50 for one compound.

SMILES strings stand for the structures. Calls of active or inactive are those of the source. The rule behind the calls is not given here. A value given as a limit tells only on which side of the number the result lay.

The target in test [1] is T1, Polyunsaturated fatty acid 5-lipoxygenase (Homo sapiens) (UniProt P09917).
T1 sequence (whole entry): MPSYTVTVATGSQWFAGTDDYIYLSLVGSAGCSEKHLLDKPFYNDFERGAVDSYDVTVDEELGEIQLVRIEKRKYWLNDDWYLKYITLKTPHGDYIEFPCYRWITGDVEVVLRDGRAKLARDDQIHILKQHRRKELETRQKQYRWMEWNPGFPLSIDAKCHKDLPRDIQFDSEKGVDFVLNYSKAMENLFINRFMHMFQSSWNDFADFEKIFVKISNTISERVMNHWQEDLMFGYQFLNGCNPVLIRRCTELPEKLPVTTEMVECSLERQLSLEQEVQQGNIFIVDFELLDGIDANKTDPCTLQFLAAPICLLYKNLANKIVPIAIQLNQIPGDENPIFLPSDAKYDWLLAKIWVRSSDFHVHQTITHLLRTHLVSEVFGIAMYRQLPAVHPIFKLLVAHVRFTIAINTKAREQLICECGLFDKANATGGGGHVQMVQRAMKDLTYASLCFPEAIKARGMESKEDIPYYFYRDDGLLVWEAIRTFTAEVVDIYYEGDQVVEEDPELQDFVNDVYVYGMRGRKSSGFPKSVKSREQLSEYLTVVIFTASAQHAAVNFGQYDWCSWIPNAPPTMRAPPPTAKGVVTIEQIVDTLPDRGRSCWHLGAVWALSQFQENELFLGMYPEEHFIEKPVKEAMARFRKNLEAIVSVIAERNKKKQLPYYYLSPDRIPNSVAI
Description: Inhibition of human 5-LOX expressed in Escherichia coli BL21-DE3 of assessed as reduction in H2DCFDA oxidation at 100 uM using arachidonic acid substrate incubated for 5 mins by fluorescence spectrophotometry. Summed up: (§1)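 Human 5-LOX activity followed as AA-driven oxidation of H2DCFDA to fluorescent dichlorofluorescein (ex 500/em 520 nm), recorded for 5 min. Compound handled as in the 15-LOX assay.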

Test [2] concerns the target T2, Polyunsaturated fatty acid lipoxygenase ALOX15 (Homo sapiens) (UniProt P16050).
T2 sequence (whole entry): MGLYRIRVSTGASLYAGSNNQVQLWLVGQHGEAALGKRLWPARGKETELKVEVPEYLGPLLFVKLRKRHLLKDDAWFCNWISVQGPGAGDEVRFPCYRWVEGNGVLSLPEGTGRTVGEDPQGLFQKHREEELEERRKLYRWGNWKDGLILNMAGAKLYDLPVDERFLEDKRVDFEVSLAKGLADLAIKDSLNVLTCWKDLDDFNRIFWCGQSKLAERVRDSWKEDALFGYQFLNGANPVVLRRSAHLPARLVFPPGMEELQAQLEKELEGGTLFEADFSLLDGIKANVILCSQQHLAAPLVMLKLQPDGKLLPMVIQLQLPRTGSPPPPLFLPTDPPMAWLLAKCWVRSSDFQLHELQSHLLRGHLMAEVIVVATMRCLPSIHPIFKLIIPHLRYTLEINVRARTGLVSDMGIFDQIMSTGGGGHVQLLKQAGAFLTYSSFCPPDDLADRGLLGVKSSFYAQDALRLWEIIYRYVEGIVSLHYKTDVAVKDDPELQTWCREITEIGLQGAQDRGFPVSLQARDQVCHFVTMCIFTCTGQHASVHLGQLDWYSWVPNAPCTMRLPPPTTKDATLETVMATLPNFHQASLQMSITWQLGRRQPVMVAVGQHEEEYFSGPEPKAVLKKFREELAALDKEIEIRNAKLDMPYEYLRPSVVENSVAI
Description: Activation of 15-LOX in human whole blood assessed as LTB4 production at 100 uM pre-incubated for 20 mins before stimulation with LPS and A23187 for 120 mins in presence of 2 uM 5-LOX inhibitor Zileuton by LC-MS/MS method. The test is classed as tissue-based. Summed up: (§2)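 Human blood preincubated 20 min at 37 °C with DMSO vehicle or compound in DMSO. LPS added at 100 μg/mL for 24 h at 37 °C, then A23187 at 20 μg/mL final. Samples frozen in liquid nitrogen at time points, lysed by freeze–thaw, with PGB2 internal standard. Analysed by C18 LC-MRM MS, negative ion. Change = control-normalized concentration minus 1, ×100%; 120 min value from AUC.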

The target of test [3] is T3, Prostaglandin E synthase (Homo sapiens) (UniProt O14684).
T3 sequence (whole entry): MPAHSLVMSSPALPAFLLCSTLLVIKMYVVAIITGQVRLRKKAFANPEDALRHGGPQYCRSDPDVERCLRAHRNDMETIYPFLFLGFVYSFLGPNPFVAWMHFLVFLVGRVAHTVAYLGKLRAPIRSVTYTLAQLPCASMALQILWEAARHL
Description: Inhibition of mPGES-1 (unknown origin) assessed as reduction in conversion of PGH2 to PGE2 at 100 uM by EIA method. The method in brief: (§3)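 mPGES-1 activity taken as conversion of PGH2 to PGE2, with PGE2 measured by EIA. Compound handled as in the 15-LOX assay.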

In test [4] the target is T2, Polyunsaturated fatty acid lipoxygenase ALOX15 (Homo sapiens). Kind of test: Activation of 15-LOX in human whole blood assessed as increase in 15-HETE production at 100 uM pre-incubated for 20 mins before stimulation with LPS and A23187 for 120 mins in presence of 0.16 to 20 uM 5-LOX inhibitor Zileuton by LC-MS/MS method. The test is classed as tissue-based. The method in brief: as §2

In test [5] the target is T1, Polyunsaturated fatty acid 5-lipoxygenase (Homo sapiens). Description: Activation of human 5-LOX assessed as H2DCFDA oxidation at 100 uM using arachidonic acid substrate incubated for 5 mins by fluorescence assay. Summed up: as §1
In test [6] the target is T2, Polyunsaturated fatty acid lipoxygenase ALOX15 (Homo sapiens). Description: Activation of 15-LOX in human PMN assessed as 12-HETE production at 6.2 to 40 uM pre-incubated for 15 mins before A23187, Ca2+ and Mg2+ stimulation for 1 hr by LC-MS method. Summed up:
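PMNs preincubated 15 min at 37 °C with compound or vehicle, then stimulated 1 h at 37 °C with 10 μM A23187 plus 2 mM Ca2+ and 2 mM Mg2+. Reactions stopped with cold methanol. Eicosanoids quantified by LC-MS.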

A further test deals with T4, Prostaglandin E synthase (Homo sapiens, UniProt O14684).
T4 sequence (O14684 whole entry): T3 sequence (whole entry)
Description: Inhibition of mPGES-1 (unknown origin) assessed as reduction in conversion of PGH2 to PGE2 by EIA method. Summed up: as §3

For orientation: inhibition means the change of the read-out against control, counted positive when it falls. For orientation: IC50 means the concentration at which inhibition is half-maximal. Turning to `CN1CCN(CC(=O)N2N=C3/C(=C/c4ccccc4)CCCC3C2c2ccccc2)CC1` (configuration not stated), the inhibition in test [1] was under 5%; in test [3] it was 63%. Further, the Activity in test [2] was 54%; in test [5], under 5%. The result in test [4] and in test [6] was Active. The IC50 at Prostaglandin E synthase came to 20 µM.
